“And” between values parts separate entries of the source, which are not always exact repeats. Identical values can stand only once.
Legend:
HEK-293T = test: Multiplex assay against HEK293T; format: toxicity, cell-based; details: human, number of replicates 2
Method in brief: (§1)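 Imaging took place on a CQ1 microscope at 37°C and 5% CO2 once compound had been added to live cells stained at seeding with Hoechst33342, BioTracker Green Microtubule Cytoskeleton Dye, MitoTracker Red and Annexin V Alexa Fluor 680. CellPathfinder machine-learning gating classed cells as Hoechst high-intensity objects or normal cells, classed normal cells as having healthy, pyknosed or fragmented nuclei, and classed pyknosed cells as mitotic or apoptotic. Tubulin, mitochondrial-mass and membrane-permeability phenotypes are per cents of the healthy-nucleus cells.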

Fibroblast = test: Multiplex assay against human fibroblast; format: toxicity, cell-based; details: number of replicates 2; method in brief: as §1
[1] = 12 h, 1 µM, compound concentration 1 uM
[2] = 12 h, 10 µM, compound concentration 10 uM
[3] = 24 h, 1 µM, compound concentration 1 uM
[4] = 24 h, 10 µM, compound concentration 10 uM
[5] = 48 h, 1 µM, compound concentration 1 uM
[6] = 48 h, 10 µM, compound concentration 10 uM

## CCC(=O)O[C@@H](OP(=O)(CCCCc1ccccc1)CC(=O)N1C[C@H](C2CCCCC2)C[C@H]1C(=O)[O-])C(C)C.[Na+] (stereo not given in full)
HEK-293T; [1]
  Population Apoptotic (%): 44% and 35%
  Population Fragmented Nuclei (%): 2% and 1%
  Population Healthy Nuclei (%): 86% and 85%
  Population Hoechst High Intensity Objects (%): 5% and 6%
  Population Membrane Permeable-Phenotype (%): 3%
  Population Mitochondria Different-Phenotype (%): 17% and 15%
  Population Mitotic Cells (%): 55% and 64%
  Population Normal (%): 94% and 93%
  Population Pyknosed Nuclei (%): 11% and 12%
  Population Tubulin-Different-Phenotype (%): 46% and 44%
  Total Cell Count: 721 and 624
HEK-293T; [2]
  Population Apoptotic (%): 28% and 35%
  Population Fragmented Nuclei (%): 2% and 3%
  Population Healthy Nuclei (%): 84% and 86%
  Population Hoechst High Intensity Objects (%): 5% and 6%
  Population Membrane Permeable-Phenotype (%): 1% and 3%
  Population Mitochondria Different-Phenotype (%): 13%
  Population Mitotic Cells (%): 71% and 64%
  Population Normal (%): 94% and 93%
  Population Pyknosed Nuclei (%): 12% and 10%
  Population Tubulin-Different-Phenotype (%): 51% and 50%
  Total Cell Count: 743 and 727
HEK-293T; [3]
  Population Apoptotic (%): 40% and 41%
  Population Fragmented Nuclei (%): 5% and 3%
  Population Healthy Nuclei (%): 86% and 88%
  Population Hoechst High Intensity Objects (%): 7% and 8%
  Population Membrane Permeable-Phenotype (%): 3%
  Population Mitochondria Different-Phenotype (%): 4% and 5%
  Population Mitotic Cells (%): 59% and 58%
  Population Normal (%): 92% and 91%
  Population Pyknosed Nuclei (%): 7% and 8%
  Population Tubulin-Different-Phenotype (%): 26% and 30%
  Total Cell Count: 1141 and 899
HEK-293T; [4]
  Population Apoptotic (%): 18% and 31%
  Population Fragmented Nuclei (%): 3% and 4%
  Population Healthy Nuclei (%): 89% and 88%
  Population Hoechst High Intensity Objects (%): 6% and 9%
  Population Membrane Permeable-Phenotype (%): 3% and 2%
  Population Mitochondria Different-Phenotype (%): 2% and 3%
  Population Mitotic Cells (%): 81% and 68%
  Population Normal (%): 93% and 90%
  Population Pyknosed Nuclei (%): 7% and 6%
  Population Tubulin-Different-Phenotype (%): 28% and 31%
  Total Cell Count: 1219 and 1091
HEK-293T; [5]
  Population Apoptotic (%): 22% and 18%
  Population Fragmented Nuclei (%): 12% and 7%
  Population Healthy Nuclei (%): 84% and 88%
  Population Hoechst High Intensity Objects (%): 9% and 11%
  Population Membrane Permeable-Phenotype (%): 5% and 4%
  Population Mitochondria Different-Phenotype (%): 0% and 1%
  Population Mitotic Cells (%): 77% and 81%
  Population Normal (%): 90% and 88%
  Population Pyknosed Nuclei (%): 2% and 3%
  Population Tubulin-Different-Phenotype (%): 10% and 14%
  Total Cell Count: 2926 and 1957
HEK-293T; [6]
  Population Apoptotic (%): 5% and 13%
  Population Fragmented Nuclei (%): 14% and 8%
  Population Healthy Nuclei (%): 82% and 87%
  Population Hoechst High Intensity Objects (%): 10% and 11%
  Population Membrane Permeable-Phenotype (%): 4% and 3%
  Population Mitochondria Different-Phenotype (%): 0%
  Population Mitotic Cells (%): 94% and 86%
  Population Normal (%): 89% and 88%
  Population Pyknosed Nuclei (%): 2% and 4%
  Population Tubulin-Different-Phenotype (%): 12% and 17%
  Total Cell Count: 3198 and 2304
Fibroblast; [1]
  Population Apoptotic (%): 42% and 43%
  Population Fragmented Nuclei (%): 7% and 8%
  Population Healthy Nuclei (%): 69% and 71%
  Population Hoechst High Intensity Objects (%): 0%
  Population Membrane Permeable-Phenotype (%): 9% and 2%
  Population Mitochondria Different-Phenotype (%): 0% and 2%
  Population Mitotic Cells (%): 57% and 56%
  Population Normal (%): 99%
  Population Pyknosed Nuclei (%): 22% and 19%
  Population Tubulin-Different-Phenotype (%): 11% and 9%
  Total Cell Count: 189 and 198
Fibroblast; [2]
  Population Fragmented Nuclei (%): 6% and 13%
  Population Healthy Nuclei (%): 76% and 70%
  Population Hoechst High Intensity Objects (%): 0%
  Population Membrane Permeable-Phenotype (%): 5% and 2%
  Population Mitochondria Different-Phenotype (%): 0%
  Population Mitotic Cells (%): 45% and 82%
  Population Normal (%): 100%
  Population Pyknosed Nuclei (%): 16% and 15%
  Population Tubulin-Different-Phenotype (%): 10% and 5%
  Total Cell Count: 207 and 226
Fibroblast; [3]
  Population Apoptotic (%): 50% and 45%
  Population Fragmented Nuclei (%): 6% and 14%
  Population Healthy Nuclei (%): 73% and 64%

— ChEMBL document CHEMBL5303300, “EUbOPEN Chemogenomics Library - Multiplex” (2023)
